Assay [1] concerns the target T1, full-length AtTSPO (Arabidopsis thaliana, UniProt O82245).
T1 sequence (O82245 1-196): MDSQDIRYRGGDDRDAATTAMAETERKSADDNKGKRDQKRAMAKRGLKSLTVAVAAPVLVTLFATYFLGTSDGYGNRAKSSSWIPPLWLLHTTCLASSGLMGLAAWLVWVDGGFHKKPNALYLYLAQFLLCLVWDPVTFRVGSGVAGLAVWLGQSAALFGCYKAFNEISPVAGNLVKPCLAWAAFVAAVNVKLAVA
As to the kind of experiment: Microscale thermophoresis, PI. It is filed as binding. The method in brief: (§1)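 Microscale thermophoresis used His-tag labelling with RED-tris-NTA. Full-length or N-terminally truncated 10His protein from yeast was titrated against a PI(4,5)P2 concentration gradient in 50 mM Tris pH 8.0, 200 mM NaCl, 10% glycerol, 2% DDM and protease inhibitors. Laser power was 10, 20 or 40%. Values are mean ± SD of three experiments, with Kd from non-linear regression.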
In general terms: In MST a laser heats a spot of the sample, and binding alters the fluorescence response.

The target of assay [2] is T2, AtTSPO^ΔN (Arabidopsis thaliana, UniProt O82245).
T2 sequence (O82245 42-196): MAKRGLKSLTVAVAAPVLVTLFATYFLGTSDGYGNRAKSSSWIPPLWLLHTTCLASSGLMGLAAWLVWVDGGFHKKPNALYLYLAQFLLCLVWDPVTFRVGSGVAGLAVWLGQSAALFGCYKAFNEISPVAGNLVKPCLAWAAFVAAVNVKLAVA
As to the kind of experiment: Microscale thermophoresis, PI. The format is binding. The settings on record: RED-tris-NTA label. The method in brief:
as §1

Assay [3] deals with T3, AtTSPO^Nter (Arabidopsis thaliana, UniProt O82245).
T3 sequence (O82245 1-49): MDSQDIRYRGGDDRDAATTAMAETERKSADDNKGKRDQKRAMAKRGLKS
As to the kind of experiment: NMR 1H-15N HSQC titration of AtTSPO^Nter with lipids. The format is binding.

The target of assay [4] is T1, full-length AtTSPO. As to the kind of experiment: Protein-lipid overlay. The format is binding. The method in brief:
(§2)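 Lipids were spotted on nitrocellulose and air-dried 1 h: PA from CHCl3, and PI3P, PI4P and PI(4,5)P2 from 2% DDM. Commercial PIP strips were also used. Membranes were blocked in 3% BSA in TBS-Tween, incubated with purified protein in blocking buffer for 3 h at room temperature, then probed with primary and HRP secondary antibodies and developed by ECL.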

Assay [5] addresses T3, AtTSPO^Nter. The assay is described as follows: Protein-lipid overlay with purified AtTSPO N-terminal peptide. It is filed as binding. The method in brief:
as §2

A further assay has as its target mTSPO (Mus musculus, UniProt P50637). The assay is described as follows: Protein-lipid overlay with purified mouse TSPO. It is filed as binding. The method in brief: as §2
Assay [6] addresses T4, AtTSPO-PIP2;7 interaction (Arabidopsis thaliana, UniProt O82245).
T4 sequence (O82245 1-196): T1 sequence (O82245 1-196)
T4 sequence (P93004 1-280 partner): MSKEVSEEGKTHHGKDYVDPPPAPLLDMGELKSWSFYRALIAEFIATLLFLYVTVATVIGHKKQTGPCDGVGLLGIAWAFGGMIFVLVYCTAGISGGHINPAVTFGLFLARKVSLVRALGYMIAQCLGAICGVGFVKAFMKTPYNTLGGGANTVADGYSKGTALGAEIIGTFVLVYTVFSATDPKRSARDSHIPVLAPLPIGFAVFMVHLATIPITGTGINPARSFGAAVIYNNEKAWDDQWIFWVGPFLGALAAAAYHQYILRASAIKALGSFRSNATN
The assay is described as follows: Microscale thermophoresis of YFP-PIP2. The format is binding. The conditions noted are these: 50 μM lipid in trans. The method in brief: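 The aquaporin (mVenus-tagged YFP-PIP2;7) was a DDM-solubilised microsomal fraction from transgenic Arabidopsis seedlings. It was titrated against a range of AtTSPO concentrations, with 50 µM PI(4,5)P2, phosphatidylcholine, or no lipid added. Buffer was 50 mM Tris pH 8.0, 200 mM NaCl, 10% glycerol, 2% DDM. YFP was read through the green filter. Normalised data from three experiments (mean ± SD) were fitted by non-linear regression.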

Assay [7] addresses T1, full-length AtTSPO. The assay is described as follows: Microscale thermophoresis, phosphatidic acid titrated against full-length AtTSPO. The format is binding. The settings on record: protein labeled with NT-647-NHS, non-linear fitting. The method in brief: (§3)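 Microscale thermophoresis was run on a Monolith NT115. Lysine residues of yeast-derived full-length protein or bacterially expressed N-terminal peptide were labelled with NT-647-NHS. Labelled protein was titrated against a PA concentration gradient in 50 mM Tris pH 8.0, 200 mM NaCl, 10% glycerol, 2% DDM and protease inhibitors. LED power was 100%. Kd came from non-linear fitting of normalised fluorescence.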

The target of assay [8] is T5, N-terminal peptide (AtTSPO^Nter) (Arabidopsis thaliana, UniProt O82245).
T5 sequence (O82245 1-49): T3 sequence (O82245 1-49)
It is filed as binding. The settings on record: thermophoresis; peptide labeled with NT-647-NHS; non-linear fitting. The method in brief:
as §3

The target in assay [9] is T2, AtTSPO^ΔN. The assay is described as follows: Membrane-spotted PA gradient / PA pull-down with AtTSPO^ΔN. The settings on record: membrane-spotted gradient of PA. The format is binding. The method in brief: as §2
Another assay relates to PLC activity. As to the kind of experiment: PLC activity in seedlings after ABA treatment. The settings on record: 50 μM ABA for 24 h. The format is in vivo, Arabidopsis. The method in brief:
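Ten-day-old seedlings grown on MS agar were incubated 24 h in the dark in liquid half-strength MS with or without 50 µM ABA. PLC activity in seedling extracts was measured in triplicate with the EnzCheck direct PLC kit. Fluorescence was normalised to the kit's Bacillus cereus PC-PLC. Groups were compared by one-way ANOVA with Tukey's test.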

Assay [10] has as its system PI(4,5)P2 biosensor in Arabidopsis suspension cells. The assay is described as follows: PI. It is filed as cell-based. The conditions noted are these: 50 µM ABA for 24h.

One may read the Kd as a measure of binding affinity in units of concentration. The low end stands for higher affinity, the high end for lower affinity.

mTSPO, sequence (P50637 whole entry): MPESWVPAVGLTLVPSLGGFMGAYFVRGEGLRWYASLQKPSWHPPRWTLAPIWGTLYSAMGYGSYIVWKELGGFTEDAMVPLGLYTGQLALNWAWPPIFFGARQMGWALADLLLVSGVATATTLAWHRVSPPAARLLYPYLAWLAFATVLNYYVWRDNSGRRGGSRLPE

In the case of `CCCCCCCC/C=C\CCCCCCCC(=O)OC[C@H](COP(=O)(O)O[C@@H]1[C@H](O)[C@H](O)[C@@H](OP(=O)(O)O)[C@H](OP(=O)(O)O)[C@H]1O)OC(=O)CCCCCCC/C=C\CCCCCCCC` [PI(4,5)P2, 1,2-dioleoyl-sn-glycero-3-phospho-(1’-myo-inositol-4’,5’-bisphosphate)], the Kd was 2.3 ± 0.7 mM on full-length AtTSPO [1] and ~150 µM at AtTSPO^Nter [3]. Moreover, the “binding to AtTSPO^ΔN” value on AtTSPO^ΔN [2] was “no binding was observed”. Further, the “binding to purified full-length AtTSPO” value at full-length AtTSPO [4] is given as “could bind”. Moreover, the “binding to N-terminal peptide of AtTSPO” value on AtTSPO^Nter [5] is “could bind”. The “binding to mTSPO” value on mTSPO is “did not bind”. In addition, in [6], the “AtTSPO and Venus-PIP2;7 interaction” value is “clearly indicating a protein-protein interaction”.
For the compound PI3P, the “binding to purified full-length AtTSPO” value at full-length AtTSPO [4] was “could bind”. The “binding to N-terminal peptide of AtTSPO” value on AtTSPO^Nter [5] is “could bind”. Also, the “binding to mTSPO” value at mTSPO is reported as “bind”.
Consider phosphatidylcholine [PC], for which the “AtTSPO and Venus-PIP2;7 interaction” value in assay [6] is listed as “no interaction”.
Turning to phosphatidic acid [PA], the Kd at full-length AtTSPO [7] amounted to 2.1 mM; in [8] it was 3.3 mM. At full-length AtTSPO [4], the “binding to purified full-length AtTSPO” value is “bound”. Also, the “binding to AtTSPO^ΔN” value at AtTSPO^ΔN [9] was “could not bind”.
Take `CC1=CC(=O)CC(C)(C)[C@@]1(O)/C=C/C(C)=C\C(=O)O` [ABA, abscisic acid]: the “effect on PLC activity” value with PLC activity (KO TSPO seedlings) and with PLC activity (seedlings overexpressing N-terminally truncated AtTSPO) was “no effect” each time. In addition, in the assay on PLC activity (OE TSPO seedlings), the “increase of PLC activity” value is ~4 fold. Besides, the “enhancement of PLC activity compared with untreated samples” value with PLC activity (WT seedlings) is given as ~20%. Moreover, the “distribution of the PI(4,5)P2 biosensor” value in [10] is reported as “partial redistribution of the PI(4,5)P2 biosensor from the PM to the cytosol”.
As for phosphatidylserine [PS], at full-length AtTSPO [4], the “binding to purified full-length AtTSPO” value is on record as “bound”.
Take PI4P: the “binding to purified full-length AtTSPO” value on full-length AtTSPO [4] is reported as “could bind”. Also, the “binding to N-terminal peptide of AtTSPO” value at AtTSPO^Nter [5] was “could bind”.
Regarding PI(3,4)P2, at full-length AtTSPO [4], the “binding to purified full-length AtTSPO” value is given as “bound all tested PIs except PI(3,4)P2”.
For the compound PI5P, the “binding to purified full-length AtTSPO” value on full-length AtTSPO [4] is “could bind”. The “binding to N-terminal peptide of AtTSPO” value on AtTSPO^Nter [5] was “could bind”.
